# Measurements from ChEMBL document CHEMBL1158558, “Design of potential reverse transcriptase inhibitor containing Isatin nucleus using molecular modeling studies” (Bioorg Med Chem, 2010).
# Target: Human immunodeficiency virus type 1 reverse transcriptase (Human immunodeficiency virus 1) (UniProt Q72547)
# Assay: Inhibition of HIV1 RT after 1 hr by ELISA relative to control
# Design: concentration or dose not given beside the values
# Conditions: concentration not given here
# Method in brief: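 RT inhibitors, diluted in lysis buffer, were mixed with reaction mixture and incubated 1 h at 37 °C. Samples were then transferred to microplate modules for 1 h at 37 °C and washed. Anti-DIG-POD (200 mU/ml) was added for 1 h at 37 °C, then washed again. ABTS substrate was developed at 15–25 °C for 10–30 min, and absorbance was read at 405 nm.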
row,SMILES,inhibition [%]
1,Cc1ccc2c(c1)/C(=N/n1cnnc1)C(=O)N2CN1CCOCC1,84.1
2,Cc1ccc2c(c1)/C(=N/n1cnnc1)C(=O)N2CN(C)C,69.1
3,Cc1ccc2c(c1)/C(=N/n1cnnc1)C(=O)N2CN1CCNCC1,90.9
4,CNc1ccc(CN2C(=O)/C(=N\n3cnnc3)c3cc(C)ccc32)cc1,0
5,Cc1ccc2c(c1)/C(=N/n1cnnc1)C(=O)N2CN1CCCCC1,89
